The values that follow come from ChEMBL document CHEMBL1147345, “Appenolides A-C: three new antifungal furanones from the coprophilous fungus Podospora appendiculata” (1993).

Holding throughout (type): functional
For assay [1], the system named is Candida albicans. The experiment in a line: Antifungal activity against Candida albicans ATCC 14053 at 150 ug/disk by standard disk assay. Particulars: read-out: IZ. Put shortly: (§1)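 Standard disc assay with 150 µg of compound loaded per disc. Activity is read as the zone of inhibition around the disc, in mm.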
Assay [2] concerns Sordaria fimicola. The experiment in a line: Antifungal activity against Sordaria fimicola NRRL 6459 assessed as reduction in radial growth rate at 150 ug/disk by centerpoint inoculation disk assay. The arrangement: scale not given: the % may be the effect or the level left.
For assay [3], the system named is Ascobolus stercorarius. The experiment in a line: Antifungal activity against Ascobolus furfuraceus NRRL 6460 assessed as reduction in radial growth rate at 50 ug/disk by centerpoint inoculation disk assay. Also noted: scale not given: the % may be the effect or the level left.
Assay [4] has as its system Bacillus subtilis. The experiment in a line: Antibacterial activity against Bacillus subtilis ATCC 6051 at 150 ug/disk by standard disk assay. Particulars: for zone of inhibition at 150 µg/disc: read-out: IZ. A digest of the protocol:
as §1

The source made the active and inactive calls. The calls are words filed in the database; no cut-off is given here.

For `CC(=O)CCCCC/C=C/C1=C(C)C(=O)OC1` [APPENOLIDE A], the zone of inhibition at 150 µg/disc in assay [1] turned out to be 12 mm. Moreover, the Activity is reported as 54% in assay [2] and 26% in assay [3]. Further, the result in assay [4] was inactive.
With `CC1=C(/C=C/CCCCCC(C)O)COC1=O` (configuration not stated) [APPENOLIDE B], the zone of inhibition at 150 µg/disc in assay [1] is 12 mm; in assay [4], 8 mm. The result in assay [2] and in assay [3] was Active.
In the case of `CCC(O)CCCC/C=C/C1=C(C)C(=O)OC1` (configuration not stated) [APPENOLIDE C], the zone of inhibition at 150 µg/disc stood at 12 mm in assay [1] and 8 mm in assay [4]. Besides, the outcome in assay [2] and in assay [3] was Active.
